From ChEMBL document CHEMBL4321823, “Benzyl Phenylsemicarbazides: A Chemistry-Driven Approach Leading to G Protein-Biased Dopamine D4 Receptor Agonists with High Subtype Selectivity” (J Med Chem, 2019)
Activity calls are given as the source filed them. The calls are words filed in the database; no cut-off is given here.

Legend:
[1] = biological target: T1, Alpha-1A adrenergic receptor (Homo sapiens, UniProt P35348); assay: Displacement of [3H] prazosin from alpha1A adrenergic receptor (unknown origin)
T1 sequence (P35348 whole entry): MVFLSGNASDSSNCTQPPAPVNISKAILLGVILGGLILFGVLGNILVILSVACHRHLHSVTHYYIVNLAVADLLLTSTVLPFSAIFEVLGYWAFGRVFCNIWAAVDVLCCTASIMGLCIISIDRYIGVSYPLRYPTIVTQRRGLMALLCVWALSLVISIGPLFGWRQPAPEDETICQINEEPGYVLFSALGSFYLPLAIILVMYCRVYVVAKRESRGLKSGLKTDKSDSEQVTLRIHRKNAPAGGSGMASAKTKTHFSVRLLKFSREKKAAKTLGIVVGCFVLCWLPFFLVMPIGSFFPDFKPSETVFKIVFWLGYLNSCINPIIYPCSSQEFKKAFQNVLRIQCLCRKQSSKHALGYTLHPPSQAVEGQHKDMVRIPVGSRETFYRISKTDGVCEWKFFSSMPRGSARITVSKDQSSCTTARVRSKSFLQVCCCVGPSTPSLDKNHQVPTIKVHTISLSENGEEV

[2] = biological target: T2, Alpha-1A adrenergic receptor (Homo sapiens) (UniProt P35348); assay: Antagonist activity at human alpha1A adrenergic receptor expressed in HEK293T cells assessed as accumulation of inositol monophosphate using d2-labelled IP1 conjugate incubated for 60 mins by HTRF assay; assay type: functional, cell-based
T2 sequence (whole entry): T1 sequence (P35348 whole entry)

[3] = biological target: Kappa-type opioid receptor (Homo sapiens, UniProt P41145); assay: Displacement of [3H] diprenorphine from kappa opioid receptor (unknown origin)
Outline: (§1)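 Radioligand competition binding; Ki given as mean ± SD from two individual experiments, each run in triplicate.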

[4] = biological target: T3, Muscarinic acetylcholine receptor M2 (Homo sapiens, UniProt P08172); assay: Displacement of [3H] NMS from muscarinic M2 receptor (unknown origin); outline: as §1
T3 sequence (P08172 whole entry): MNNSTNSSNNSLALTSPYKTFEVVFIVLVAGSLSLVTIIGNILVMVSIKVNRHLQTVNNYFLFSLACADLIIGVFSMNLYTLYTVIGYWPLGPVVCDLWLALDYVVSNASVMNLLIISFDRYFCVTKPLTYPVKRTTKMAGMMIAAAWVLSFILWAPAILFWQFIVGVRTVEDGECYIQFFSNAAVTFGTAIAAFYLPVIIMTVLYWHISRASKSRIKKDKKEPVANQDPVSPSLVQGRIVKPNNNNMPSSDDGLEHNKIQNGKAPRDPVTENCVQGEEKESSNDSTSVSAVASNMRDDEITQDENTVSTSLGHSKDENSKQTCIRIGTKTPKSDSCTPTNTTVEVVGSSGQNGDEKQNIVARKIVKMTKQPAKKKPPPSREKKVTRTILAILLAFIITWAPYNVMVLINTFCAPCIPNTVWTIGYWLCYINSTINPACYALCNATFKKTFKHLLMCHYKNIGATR

[5] = biological target: Beta-1 adrenergic receptor (Homo sapiens, UniProt P08588); assay: Displacement of [3H] CGP12177 from beta1 adrenergic receptor (unknown origin)
[6] = biological target: T4, 5-hydroxytryptamine receptor 1A (Homo sapiens, UniProt P08908); assay: Displacement of [3H] WAY100635 from 5HT1A receptor (unknown origin); outline: as §1
T4 sequence (P08908 whole entry): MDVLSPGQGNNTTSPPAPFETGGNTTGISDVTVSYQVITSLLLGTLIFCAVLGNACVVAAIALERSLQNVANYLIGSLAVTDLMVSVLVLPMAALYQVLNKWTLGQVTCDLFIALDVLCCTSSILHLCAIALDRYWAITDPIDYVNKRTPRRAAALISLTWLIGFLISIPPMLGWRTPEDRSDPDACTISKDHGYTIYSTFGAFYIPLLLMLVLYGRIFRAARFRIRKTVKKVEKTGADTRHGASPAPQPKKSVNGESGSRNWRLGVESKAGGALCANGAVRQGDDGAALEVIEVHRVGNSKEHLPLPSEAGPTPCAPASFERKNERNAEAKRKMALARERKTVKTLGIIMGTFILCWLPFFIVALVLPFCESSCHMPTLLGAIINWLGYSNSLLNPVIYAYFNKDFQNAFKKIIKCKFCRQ

D(3) dopamine receptor = D(3) dopamine receptor (Homo sapiens, UniProt P35462); assay: Displacement of [3H] Spiperone from human D3 receptor expressed in CHO cells by competitive radioligand binding assay; assay type: cell-based
D(1A) dopamine receptor = D(1A) dopamine receptor (Homo sapiens, UniProt P21728); assay: Displacement of [3H] SCH23390 from D1 receptor (unknown origin)
[7] = biological target: Muscarinic acetylcholine receptor M3 (Homo sapiens, UniProt P20309); assay: Displacement of [3H] NMS from muscarinic M3 receptor (unknown origin); outline: as §1
[8] = Drug metabolism in Sprague-Dawley rat liver microsomes assessed as unchanged remaining parent compound at 20 uM measured after 120 mins in presence of NADPH by LC-ESI-MS analysis; assay type: ADME, Microsome; conditions: read-out: Drug metabolism
D(1B) dopamine receptor = D(1B) dopamine receptor (Homo sapiens, UniProt P21918); assay: Displacement of [3H] SCH23390 from D5 receptor (unknown origin)
[9] = biological target: Beta-2 adrenergic receptor (Homo sapiens, UniProt P07550); assay: Displacement of [3H] CGP12177 from beta2 adrenergic receptor (unknown origin)
[10] = biological target: T5, Alpha-2A adrenergic receptor (Homo sapiens, UniProt P08913); assay: Displacement of [3H] RX821002 from alpha2A adrenergic receptor (unknown origin)
T5 sequence (P08913 whole entry): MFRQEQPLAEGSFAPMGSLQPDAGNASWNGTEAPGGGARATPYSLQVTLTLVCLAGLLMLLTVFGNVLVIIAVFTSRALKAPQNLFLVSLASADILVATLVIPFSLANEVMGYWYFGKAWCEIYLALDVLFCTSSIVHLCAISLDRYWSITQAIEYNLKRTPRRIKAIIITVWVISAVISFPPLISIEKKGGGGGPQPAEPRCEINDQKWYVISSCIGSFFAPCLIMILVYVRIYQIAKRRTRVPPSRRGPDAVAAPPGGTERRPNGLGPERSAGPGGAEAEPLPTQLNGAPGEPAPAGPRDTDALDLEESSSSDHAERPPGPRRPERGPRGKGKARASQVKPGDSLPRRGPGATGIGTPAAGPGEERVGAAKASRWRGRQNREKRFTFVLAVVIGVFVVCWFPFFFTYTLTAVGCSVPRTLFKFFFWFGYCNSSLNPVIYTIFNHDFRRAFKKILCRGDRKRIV

[11] = Drug metabolism in Sprague-Dawley rat liver microsomes assessed as metabolite formation at 20 uM measured after 120 mins in presence of NADPH by LC-ESI-MS analysis; assay type: ADME, Microsome; conditions: 2 h
Mu-type opioid receptor = Mu-type opioid receptor (Homo sapiens, UniProt P35372); assay: Displacement of [3H] diprenorphine from mu opioid receptor (unknown origin); outline: as §1
D(2) dopamine receptor [12] = biological target: T6, D(2) dopamine receptor (Homo sapiens, UniProt P14416); assay: Displacement of [3H] Spiperone from human D2L receptor expressed in CHO cells by competitive radioligand binding assay; assay type: cell-based
D(2) dopamine receptor [13] = biological target: T6, D(2) dopamine receptor; assay: Displacement of [3H] Spiperone from human D2S receptor expressed in CHO cells by competitive radioligand binding assay; assay type: cell-based
[14] = biological target: 5-hydroxytryptamine receptor 2A (Homo sapiens, UniProt P28223); assay: Displacement of [3H] Ketanserin from 5HT2A receptor (unknown origin)
[15] = biological target: T7, Muscarinic acetylcholine receptor M1 (Homo sapiens, UniProt P11229); assay: Displacement of [3H] NMS from muscarinic M1 receptor (unknown origin); outline: as §1
T7 sequence (P11229 whole entry): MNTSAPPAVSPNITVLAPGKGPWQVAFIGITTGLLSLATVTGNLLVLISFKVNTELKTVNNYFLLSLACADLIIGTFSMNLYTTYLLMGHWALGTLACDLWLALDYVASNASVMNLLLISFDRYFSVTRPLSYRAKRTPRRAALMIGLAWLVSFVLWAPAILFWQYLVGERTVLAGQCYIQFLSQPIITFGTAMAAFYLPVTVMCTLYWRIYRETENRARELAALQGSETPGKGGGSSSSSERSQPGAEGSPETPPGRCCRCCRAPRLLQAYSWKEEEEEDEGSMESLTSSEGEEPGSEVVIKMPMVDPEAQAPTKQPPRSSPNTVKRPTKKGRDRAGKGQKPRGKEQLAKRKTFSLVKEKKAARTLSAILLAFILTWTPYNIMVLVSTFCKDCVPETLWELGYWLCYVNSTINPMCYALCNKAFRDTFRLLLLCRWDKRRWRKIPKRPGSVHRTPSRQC

[16] = biological target: Delta-type opioid receptor (Homo sapiens, UniProt P41143); assay: Displacement of [3H] diprenorphine from delta opioid receptor (unknown origin)
Delta-type opioid receptor, sequence (P41143 whole entry): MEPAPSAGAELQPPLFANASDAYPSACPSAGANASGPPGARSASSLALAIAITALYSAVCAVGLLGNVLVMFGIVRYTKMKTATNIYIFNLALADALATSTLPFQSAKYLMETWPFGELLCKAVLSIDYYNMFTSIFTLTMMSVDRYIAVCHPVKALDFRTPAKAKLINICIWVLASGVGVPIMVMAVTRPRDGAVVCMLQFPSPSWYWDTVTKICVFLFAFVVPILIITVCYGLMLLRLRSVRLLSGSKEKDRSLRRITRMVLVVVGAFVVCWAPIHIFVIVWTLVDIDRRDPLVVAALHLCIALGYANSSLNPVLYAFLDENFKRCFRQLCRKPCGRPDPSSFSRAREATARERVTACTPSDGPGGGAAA

T6 sequence (P14416 whole entry): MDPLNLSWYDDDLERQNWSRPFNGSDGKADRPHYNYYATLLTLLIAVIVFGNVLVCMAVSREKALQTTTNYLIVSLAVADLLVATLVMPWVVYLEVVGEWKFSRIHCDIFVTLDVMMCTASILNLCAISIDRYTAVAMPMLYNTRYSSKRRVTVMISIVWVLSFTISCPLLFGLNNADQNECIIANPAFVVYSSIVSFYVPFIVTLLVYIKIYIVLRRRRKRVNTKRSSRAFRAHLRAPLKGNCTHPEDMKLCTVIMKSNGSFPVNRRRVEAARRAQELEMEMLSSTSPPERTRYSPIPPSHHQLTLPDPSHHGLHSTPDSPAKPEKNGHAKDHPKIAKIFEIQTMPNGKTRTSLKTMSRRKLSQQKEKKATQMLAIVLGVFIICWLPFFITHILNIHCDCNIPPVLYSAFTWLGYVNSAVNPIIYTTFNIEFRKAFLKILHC
D(1B) dopamine receptor, sequence (P21918 whole entry): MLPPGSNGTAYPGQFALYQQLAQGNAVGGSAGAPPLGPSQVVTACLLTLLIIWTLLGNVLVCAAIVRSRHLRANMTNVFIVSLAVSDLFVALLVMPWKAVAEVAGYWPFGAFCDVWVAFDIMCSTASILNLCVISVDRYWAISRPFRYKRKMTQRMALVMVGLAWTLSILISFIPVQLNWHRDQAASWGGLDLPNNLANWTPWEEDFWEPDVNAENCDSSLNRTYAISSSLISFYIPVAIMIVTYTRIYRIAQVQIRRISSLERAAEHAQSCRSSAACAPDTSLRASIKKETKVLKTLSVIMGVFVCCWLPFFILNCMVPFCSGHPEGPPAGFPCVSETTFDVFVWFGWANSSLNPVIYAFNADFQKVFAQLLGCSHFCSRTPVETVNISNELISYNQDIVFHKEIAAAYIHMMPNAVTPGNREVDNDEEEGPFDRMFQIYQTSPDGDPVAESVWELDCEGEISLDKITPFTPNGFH
5-hydroxytryptamine receptor 2A, sequence (P28223 whole entry): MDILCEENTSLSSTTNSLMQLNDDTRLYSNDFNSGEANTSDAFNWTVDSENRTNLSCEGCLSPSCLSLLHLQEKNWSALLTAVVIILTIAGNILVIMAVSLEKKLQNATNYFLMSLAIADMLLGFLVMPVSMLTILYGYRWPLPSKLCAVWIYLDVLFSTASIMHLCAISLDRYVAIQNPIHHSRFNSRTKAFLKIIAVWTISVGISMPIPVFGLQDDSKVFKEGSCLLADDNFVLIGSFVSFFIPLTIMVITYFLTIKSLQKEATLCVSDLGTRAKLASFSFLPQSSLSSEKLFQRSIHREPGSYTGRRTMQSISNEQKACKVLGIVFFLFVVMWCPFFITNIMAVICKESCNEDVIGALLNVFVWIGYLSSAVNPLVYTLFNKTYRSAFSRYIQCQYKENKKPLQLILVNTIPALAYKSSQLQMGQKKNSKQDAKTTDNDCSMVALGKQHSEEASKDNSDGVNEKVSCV
Muscarinic acetylcholine receptor M3, sequence (P20309 whole entry): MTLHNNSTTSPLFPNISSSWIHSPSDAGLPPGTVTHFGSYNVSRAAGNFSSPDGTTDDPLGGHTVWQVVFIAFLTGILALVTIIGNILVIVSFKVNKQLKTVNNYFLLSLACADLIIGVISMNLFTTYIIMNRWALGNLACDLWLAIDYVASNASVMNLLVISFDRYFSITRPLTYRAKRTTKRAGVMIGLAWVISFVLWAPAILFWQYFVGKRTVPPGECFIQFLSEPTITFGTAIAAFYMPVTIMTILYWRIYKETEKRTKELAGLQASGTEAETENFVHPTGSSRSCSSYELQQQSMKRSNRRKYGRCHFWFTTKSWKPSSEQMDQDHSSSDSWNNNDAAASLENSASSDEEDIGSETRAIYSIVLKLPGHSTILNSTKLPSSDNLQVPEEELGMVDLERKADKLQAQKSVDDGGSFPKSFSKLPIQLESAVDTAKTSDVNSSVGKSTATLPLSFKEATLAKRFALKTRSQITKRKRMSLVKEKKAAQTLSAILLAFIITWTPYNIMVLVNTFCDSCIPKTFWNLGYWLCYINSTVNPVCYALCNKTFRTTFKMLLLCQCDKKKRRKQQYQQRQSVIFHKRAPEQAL
Kappa-type opioid receptor, sequence (P41145 whole entry): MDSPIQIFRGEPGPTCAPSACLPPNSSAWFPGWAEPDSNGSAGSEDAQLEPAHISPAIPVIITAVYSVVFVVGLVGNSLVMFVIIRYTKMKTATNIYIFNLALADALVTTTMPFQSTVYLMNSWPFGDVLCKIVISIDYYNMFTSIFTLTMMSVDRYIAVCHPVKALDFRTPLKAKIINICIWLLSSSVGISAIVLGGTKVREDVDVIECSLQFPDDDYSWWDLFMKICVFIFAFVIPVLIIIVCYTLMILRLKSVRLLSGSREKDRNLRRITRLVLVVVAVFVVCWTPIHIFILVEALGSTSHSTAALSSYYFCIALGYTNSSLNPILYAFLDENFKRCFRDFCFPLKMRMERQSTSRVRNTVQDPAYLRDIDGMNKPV
Beta-2 adrenergic receptor, sequence (P07550 whole entry): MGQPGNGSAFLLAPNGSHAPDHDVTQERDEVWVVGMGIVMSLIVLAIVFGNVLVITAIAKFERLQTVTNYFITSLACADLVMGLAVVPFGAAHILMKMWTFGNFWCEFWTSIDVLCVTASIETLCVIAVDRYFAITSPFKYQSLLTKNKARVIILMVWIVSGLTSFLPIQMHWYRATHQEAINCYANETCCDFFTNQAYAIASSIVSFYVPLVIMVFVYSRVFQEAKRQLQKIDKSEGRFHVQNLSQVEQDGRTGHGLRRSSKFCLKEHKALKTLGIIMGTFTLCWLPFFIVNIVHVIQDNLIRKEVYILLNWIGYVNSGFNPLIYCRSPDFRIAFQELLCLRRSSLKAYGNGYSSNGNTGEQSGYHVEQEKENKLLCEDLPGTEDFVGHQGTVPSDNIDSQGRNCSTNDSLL
D(1A) dopamine receptor, sequence (P21728 whole entry): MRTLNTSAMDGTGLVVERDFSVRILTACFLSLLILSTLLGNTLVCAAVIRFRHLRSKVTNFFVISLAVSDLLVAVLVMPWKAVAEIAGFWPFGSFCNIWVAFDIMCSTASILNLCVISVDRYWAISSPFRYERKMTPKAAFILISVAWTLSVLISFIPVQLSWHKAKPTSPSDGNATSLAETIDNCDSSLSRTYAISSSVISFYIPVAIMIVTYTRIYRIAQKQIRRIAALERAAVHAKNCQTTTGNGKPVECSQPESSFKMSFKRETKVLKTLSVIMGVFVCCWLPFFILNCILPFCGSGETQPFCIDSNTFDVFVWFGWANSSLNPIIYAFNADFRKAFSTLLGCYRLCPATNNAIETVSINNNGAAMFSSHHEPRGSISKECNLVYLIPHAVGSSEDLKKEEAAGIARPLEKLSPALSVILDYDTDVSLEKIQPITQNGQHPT
Beta-1 adrenergic receptor, sequence (P08588 whole entry): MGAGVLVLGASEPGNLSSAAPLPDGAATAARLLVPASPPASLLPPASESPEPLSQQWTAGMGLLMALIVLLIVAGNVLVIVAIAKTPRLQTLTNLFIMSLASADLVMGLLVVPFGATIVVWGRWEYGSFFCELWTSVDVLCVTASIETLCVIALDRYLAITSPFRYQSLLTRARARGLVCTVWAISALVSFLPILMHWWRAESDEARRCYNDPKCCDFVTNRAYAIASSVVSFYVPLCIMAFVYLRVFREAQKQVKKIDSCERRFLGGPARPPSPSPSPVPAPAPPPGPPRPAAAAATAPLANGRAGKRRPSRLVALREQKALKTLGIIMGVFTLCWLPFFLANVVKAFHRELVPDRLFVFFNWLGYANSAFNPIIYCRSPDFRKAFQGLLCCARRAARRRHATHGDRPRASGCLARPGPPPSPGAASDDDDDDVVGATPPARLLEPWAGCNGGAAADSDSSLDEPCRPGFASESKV
Mu-type opioid receptor, sequence (P35372 whole entry): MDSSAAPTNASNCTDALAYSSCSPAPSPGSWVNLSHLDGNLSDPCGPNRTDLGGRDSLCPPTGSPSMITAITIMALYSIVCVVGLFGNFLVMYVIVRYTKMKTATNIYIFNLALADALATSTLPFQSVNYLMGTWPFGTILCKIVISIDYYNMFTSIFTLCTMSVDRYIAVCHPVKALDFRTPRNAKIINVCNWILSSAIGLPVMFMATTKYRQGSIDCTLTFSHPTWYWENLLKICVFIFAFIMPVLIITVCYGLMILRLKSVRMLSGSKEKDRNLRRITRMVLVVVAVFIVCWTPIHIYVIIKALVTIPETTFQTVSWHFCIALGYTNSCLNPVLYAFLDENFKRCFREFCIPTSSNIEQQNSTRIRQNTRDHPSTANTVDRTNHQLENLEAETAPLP
D(3) dopamine receptor, sequence (P35462 whole entry): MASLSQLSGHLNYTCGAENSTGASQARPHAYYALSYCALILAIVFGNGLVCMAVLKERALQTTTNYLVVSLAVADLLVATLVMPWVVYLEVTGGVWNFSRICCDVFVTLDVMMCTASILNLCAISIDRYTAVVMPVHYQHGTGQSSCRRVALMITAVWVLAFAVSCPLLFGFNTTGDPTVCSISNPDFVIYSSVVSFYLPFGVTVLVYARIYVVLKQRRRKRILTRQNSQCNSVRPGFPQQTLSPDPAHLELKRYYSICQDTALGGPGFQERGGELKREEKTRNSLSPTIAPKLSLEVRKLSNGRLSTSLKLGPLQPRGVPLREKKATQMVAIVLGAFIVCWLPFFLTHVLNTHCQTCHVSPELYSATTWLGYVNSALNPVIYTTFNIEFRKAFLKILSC

- Ki [1]: 1.7 nM
- Activity [2]: inactive
- Ki [3]: 3900 nM
- Ki [4]: 14000 nM
- Ki [5]: 13000 nM
- Ki [6]: 17 nM
- Ki (D(3) dopamine receptor): 170 nM
- Ki (D(1A) dopamine receptor): 200 nM
- Ki [7]: 25000 nM
- remaining at 2 h, 20 µM [8]: 10%
- Ki (D(1B) dopamine receptor): 340 nM
- Ki [9]: 1800 nM
- Ki [10]: 400 nM
- Drug metabolism [11]: Metabolite_Detected
- Ki (Mu-type opioid receptor): 2000 nM
- Ki (D(2) dopamine receptor [12]): 77 nM
- Ki (D(2) dopamine receptor [13]): 73 nM
- Ki [14]: 65 nM
- Ki [15]: 25000 nM
- Ki [16]: 10000 nM
SMILES: COc1ccccc1N1CCN(CCCNC(=O)NN(Cc2ccccc2)c2ccccc2)CC1
